The subject of series [1] is A2780. Description: Cytotoxicity against human A2780 cells by […]. In kind it is functional, cell-based. The essentials: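 Cells were exposed to inhibitors together with 1 μg/mL TRAIL for 24 hr. Viability was read by CellTiter-Glo assay.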
For series [2], the system named is A2780. Description: Cytotoxicity against human A2780 cells by ESI. In kind it is functional, cell-based.
Series [3] can be described thus: Bioavailability in ip dosed mouse. In kind it is ADME, organism-based. The settings on record: in vivo. The essentials:
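Bioavailability was calculated from intraperitoneal administration relative to an intravenous 1 mg/kg dose in mouse.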

Series [4] is described as follows: Half life in mouse liver microsomes. It counts as ADME. The essentials: (§1)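 Stability in mouse liver microsomes in vitro. Half-life (min) and intrinsic clearance (μL·min⁻¹·mg⁻¹) were determined.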
The test system of series [5] is A2780. Kind of series: Antimigratory activity against human A2780 cells at 0.75 to 1.5 uM by wound healing assay. It counts as functional, cell-based. The essentials: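 Wound healing: A2780 monolayers were treated with inhibitors and then scratch-wounded. The cell-free area was photographed at set time points, and the open wound area was quantified.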
The nature of series [6]: Inhibition of Akt in human U87MG cells assessed as inhibition of TORC1/p70S6K/S6 pathway at 0.3 to 50 uM after 7 hrs by Western blotting analysis. It counts as cell-based. The following applies: U-87MG ATCC. The essentials:
(§2)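 U87MG or A2780 cells were exposed to inhibitors for 7 hr. Lysates were Western blotted with phospho-S6 and total S6 antibodies.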
In general terms: Immunoblotting shows a protein as a band on a membrane.

Series [7] addresses RAC-alpha serine/threonine-protein kinase (Homo sapiens) (UniProt P31749). Description: Inhibition of Akt PH domain (unknown origin) binding to PI(3,4)P2 at 100 uM by lipid overlay assay. The essentials: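 Lipid overlay: AktPH domain binding to PI(3,4)P2 spotted on a […] membrane.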
Series [8] in a line: Clearance in mouse liver microsomes. It counts as ADME. The following applies: read-out: CLH. The essentials:
as §1
For orientation: Liver microsomes are vesicles of endoplasmic reticulum, rich in cytochrome P450 enzymes.

Series [9] is described as follows: Inhibition of Akt in human A2780 cells assessed as inhibition of TORC1/p70S6K/S6 pathway at 0.3 to 50 uM after 7 hrs by Western blotting analysis. In kind it is cell-based. In a few lines:
as §2

The test system of a further series is U-87 MG. Kind of series: Cytotoxicity against human U87MG cells at 6.25 to 50 uM after 24 hrs by CellTitre-Glo assay. In kind it is functional, cell-based. The settings on record: U-87MG ATCC. In a few lines: (§3)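 Cells were treated with inhibitors alone for 24 hr. Viability was read by CellTiter-Glo luminescence.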
For the next series, the system named is T47D. Kind of series: Cytotoxicity against human T47D cells at 6.25 to 50 uM after 24 hrs by CellTitre-Glo assay. In kind it is functional, cell-based. In a few lines:
as §3

The subject of series [10] is A2780. Description: Cytotoxicity against human A2780 cells at 6.25 to 50 uM after 24 hrs by CellTitre-Glo assay. It counts as functional, cell-based. In a few lines: as §3
A short description of series [11]: Half life in mouse at 1 mg/kg, iv. It counts as ADME, organism-based. The settings on record: in vivo.
Series [12] is described as follows: Clearance in mouse at 1 mg/kg, iv. It counts as ADME, organism-based. The settings on record: in vivo.

Structures are written as SMILES. Active and inactive are the calls of the source. The rule behind the calls is not given here.

RAC-alpha serine/threonine-protein kinase (Homo sapiens), sequence (P31749 whole entry, the tested form may be a part): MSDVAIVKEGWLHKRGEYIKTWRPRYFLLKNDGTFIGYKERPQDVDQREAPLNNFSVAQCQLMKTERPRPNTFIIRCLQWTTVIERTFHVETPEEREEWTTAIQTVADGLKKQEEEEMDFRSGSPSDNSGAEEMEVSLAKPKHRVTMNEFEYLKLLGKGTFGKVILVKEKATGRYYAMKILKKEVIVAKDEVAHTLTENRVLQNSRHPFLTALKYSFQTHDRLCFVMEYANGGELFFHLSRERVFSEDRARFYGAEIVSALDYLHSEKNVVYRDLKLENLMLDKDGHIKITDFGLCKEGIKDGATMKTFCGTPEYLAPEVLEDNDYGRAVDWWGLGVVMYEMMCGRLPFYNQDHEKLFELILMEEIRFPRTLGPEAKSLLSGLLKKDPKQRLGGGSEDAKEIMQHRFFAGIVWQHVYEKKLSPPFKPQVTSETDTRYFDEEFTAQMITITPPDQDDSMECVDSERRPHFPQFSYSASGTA

With `O=C(NCc1cn(-c2cc(Cl)ccc2O)nn1)c1cc(C(F)(F)F)cc(C(F)(F)F)c1`, the figures for the EC50 in the series with A2780 [1] and in the series on A2780 [2] were 14 µmol and 16.2 µmol, respectively.
The like results for `Cc1cc(C)cc(C(=O)c2cn(-c3ccc(Cl)cc3O)nn2)c1` were, in that order, 64.4 µmol and more than 100 µmol.
In series [3], `O=C(c1cc(C(F)(F)F)cc(C(F)(F)F)c1)c1cn(-c2cc(Cl)ccc2O)nn1` came in with a bioavailability of 85.1%. In addition, the half-life in series [4] was 1.98 h; in series [11], 3.22 h. Also, the outcome with A2780 [5], with U-87 MG, in the series on T47D and with A2780 [10] was Active. For the same molecule, the inhibition entry in series [6], in series [7] and in series [9] was “Active” each time. Moreover, the EC50 was found to be 3.15 µmol in the series on A2780 [1] and 11.99 µmol in the series with A2780 [2]. In series [8], the microsomal CLint was determined as 19.4 µL/min/mg. The clearance in series [12] is 15.5 mL/min/kg.
In the case of `Cc1cc(C)cc(C(=O)NC(=S)Nc2cc([N+](=O)[O-])ccc2O)c1`, in series [4], the half-life amounted to 0.03 h. For the same molecule, the microsomal CLint in series [8] amounted to 1260 µL/min/mg.
In the case of `Cc1cccc(O)c1-n1cc(C(=O)c2ccc3ccccc3c2)nn1`, the EC50 came out at 74.9 µmol in the series on A2780 [1] and 85.2 µmol in the series with A2780 [2].
For `Cc1ccc(O)c(-n2cc(C(=O)c3ccc4ccccc4c3)nn2)c1`, the EC50 with A2780 [1] and in the series with A2780 [2] was more than 100 µmol each time.
As to `O=C(c1ccccc1)c1cn(-c2ccc(Cl)cc2O)nn1`, the EC50 amounted to 42.3 µmol with A2780 [1] and 48.9 µmol in the series with A2780 [2].
As to `Cc1cc(C)cc(C(=O)c2cn(-c3ccc([N+](=O)[O-])cc3O)nn2)c1`, the EC50 with A2780 [1] was 70.5 µmol; in the series on A2780 [2], 89.1 µmol.
The like results for `Cc1cccc(O)c1-n1cc(C(=O)c2ccc(C(C)C)cc2)nn1` were, in that order, more than 100 µmol and more than 100 µmol.
The like results for `Cc1ccc(O)c(-n2cc(C(=O)c3ccc(C(C)C)cc3)nn2)c1` were, in that order, more than 100 µmol and more than 100 µmol.
The like results for `O=C(c1ccccc1)c1cn(-c2cc(Cl)ccc2O)nn1` were, in that order, 51.6 µmol and 104 µM.
Regarding `COc1ccc(Cl)cc1-n1cc(C(=O)c2ccccc2)nn1`, the EC50 in the series on A2780 [1] and in the series on A2780 [2] was more than 100 µmol throughout.
Consider `O=C(c1ccc2ccccc2c1)c1cn(-c2cc(Cl)ccc2O)nn1`, for which the EC50 in the series on A2780 [1] and with A2780 [2] was more than 100 µmol each time.
For `Cc1cc(C)cc(C(=O)c2cn(-c3cc(C)ccc3O)nn2)c1`, the EC50 in the series with A2780 [1] and in the series with A2780 [2] was more than 100 µmol in each case.
For the molecule `Cc1cc(C)cc(C(=O)c2cn(-c3cc(Cl)ccc3O)nn2)c1`, the results for the EC50 with A2780 [1] and with A2780 [2] were 30.6 µmol and 57.8 µmol, respectively.
The corresponding values for `CC(C)c1ccc(C(=O)c2cn(-c3cc(Cl)ccc3O)nn2)cc1` are 41.6 µmol and 64.1 µmol.
The like results for `Cc1cc(C)cc(C(=O)c2cn(-c3c(C)cccc3O)nn2)c1` were, in that order, 98.4 µmol and 104 µM.
In the case of `O=C(NC(=S)Nc1cc([N+](=O)[O-])cc(Cl)c1O)c1ccccc1`, in series [7], the inhibition entry is “Active”.
As to `Cc1ccc(O)c(-n2cc(C(=O)c3ccccc3)nn2)c1`, the EC50 in the series with A2780 [1] and with A2780 [2] was more than 100 µmol in each case.
Turning to `Cc1cccc(O)c1-n1cc(C(=O)c2ccccc2)nn1`, the figures for the EC50 in the series with A2780 [1] and with A2780 [2] were 8 µmol and 8.1 µmol, respectively.

One may read the bioavailability as dose-corrected exposure relative to a reference, in per cent. Low values mean poor availability, high ones good availability. As a reminder, the half-life is how long it takes for the measured level to halve. High values mean slow decline, low ones rapid decline. A word on the clearance: it is the volume of plasma or blood freed of the substance per unit of time.

Values taken from ChEMBL document CHEMBL3596181, “Optimization of the anti-cancer activity of phosphatidylinositol-3 kinase pathway inhibitor PITENIN-1: switching a thiourea with 1,2,3-triazole” (Medchemcomm, 2014).
